Ends that are not written are not given here. * marks the point of attachment. FITC = O=C1OC2(c3ccc(O)cc3Oc3cc(O)ccc32)c2ccc(NC(=S)*)cc21
Experiments:
[1] = system: STK40 kinase-homology domain (aa 22–339); assay: Thermal shift assay; format: binding, human; details: summary statement (Highlights)
[2] = system: partially purified full-length STK40; details: single ATP concentration (0.2mM); ref Murphy et al., 2014; cited from earlier work
COP1 WD40 domain = assay: Flag-immunoprecipitation; format: cell-based, human; details: 293T cells; anti-Flag IP, western blot anti-COP1; Figure 1C lanes 6–8
[3] = target: T1, purified human COP1 WD40 β propeller (386-731) (human, UniProt Q8NHY2 386-731); assay: fluorescence polarisation
[4] = target: COP1 WD40 domain (386–731); format: binding, human; details: same competition assay; 25 nM FITC-peptide, 1500 nM COP1 WD40 (386–731)
[5] = target: T1, purified human COP1 WD40 β propeller …; assay: fluorescence polarisation; remark: listed apart in the source
endogenous COP1 = assay: Flag-immunoprecipitation in 293T cells: endogenous COP1; format: cell-based, human; details: anti-Flag IP, western blot anti-COP1, Figure 1C, black arrow
In short: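 Human 293T cells grown in standard medium were transiently transfected with Flag-tagged STK40 constructs in pcDNA3.0 plus COP1 in pTriEx1.1. Lysates and eluates were run on 4–20% gradient gels and immunoblotted for Flag and COP1.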

T1 sequence (Q8NHY2 386-731): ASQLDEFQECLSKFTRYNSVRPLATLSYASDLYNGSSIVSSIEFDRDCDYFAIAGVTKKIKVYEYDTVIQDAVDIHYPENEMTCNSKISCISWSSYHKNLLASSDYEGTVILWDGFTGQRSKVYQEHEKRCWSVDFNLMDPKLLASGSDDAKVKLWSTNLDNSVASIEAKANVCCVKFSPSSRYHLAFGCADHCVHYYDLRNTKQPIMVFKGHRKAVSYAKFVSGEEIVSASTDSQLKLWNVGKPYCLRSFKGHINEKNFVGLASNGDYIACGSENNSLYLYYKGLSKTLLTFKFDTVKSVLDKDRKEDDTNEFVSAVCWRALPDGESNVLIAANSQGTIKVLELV

Nc1ncnc2c1ncn2[C@@H]1O[C@H](COP(=O)(O)OP(=O)(O)OP(=O)(O)O)[C@@H](O)[C@H]1O [ATP]
ATP binding by STK40 kinase homology domain [1]: does not bind ATP
ATP binding by full-length STK40 [2]: no ATP binding

SSLSGPLQVVPDI [12 residue peptide fused to GFP]
association with / recovery of COP1 WD40 domain (COP1 WD40 domain): recovers the COP1 WD40 domain, but less efficiently than full-length STK40

B1: KHD: construct of STK40 containing only the central kinase homology domain (KHD) (protein)
chain: SGISGNNAKRAGPFILGPRLGNSPVPSIVQCLARKDGTDDFYQLKILTLEERGDQGIESQEERQGKMLLHTEYSLLSLLHTQDGVVHHHGLFQDRTCEIVEDTESSRMVKKMKKRICLVLDCLCAHDFSDKTADLINLQHYVIKEKRLSERETVVIFYDVVRVVEALHQKNIVHRDLKLGNMVLNKRTHRITITNFCLGKHLVSEGDLLKDQRGSPAYISPDVLSGRPYRGKPSDMWALGVVLFTMLYGQFPFYDSIPQELFRKIKAAEYTIPEDGRVSENTVCLIRKLLVLDPQQRLAAADVLEALSAIIASWQSLS
modifications: left off: His tag, N-terminal, cleaved
association with / recovery of COP1 WD40 domain (COP1 WD40 domain): unable to recover detectable quantities of the COP1 WD40 domain

B2: purified STK40 KHD+20 (22-359) (domain or fragment, human, UniProt Q8N2I9 22-359, looked up)
chain: SGISGNNAKRAGPFILGPRLGNSPVPSIVQCLARKDGTDDFYQLKILTLEERGDQGIESQEERQGKMLLHTEYSLLSLLHTQDGVVHHHGLFQDRTCEIVEDTESSRMVKKMKKRICLVLDCLCAHDFSDKTADLINLQHYVIKEKRLSERETVVIFYDVVRVVEALHQKNIVHRDLKLGNMVLNKRTHRITITNFCLGKHLVSEGDLLKDQRGSPAYISPDVLSGRPYRGKPSDMWALGVVLFTMLYGQFPFYDSIPQELFRKIKAAEYTIPEDGRVSENTVCLIRKLLVLDPQQRLAAADVLEALSAIIASWQSLSSLSGPLQVVPDIDDQMSNAD
Ki [3]: 1200 ± 100 nM

B3: KHD containing a C-terminal extension of 20 amino acids: KHD containing a C-terminal extension of 20 amino acids encompassing the COP1-binding peptide (protein)
chain: SGISGNNAKRAGPFILGPRLGNSPVPSIVQCLARKDGTDDFYQLKILTLEERGDQGIESQEERQGKMLLHTEYSLLSLLHTQDGVVHHHGLFQDRTCEIVEDTESSRMVKKMKKRICLVLDCLCAHDFSDKTADLINLQHYVIKEKRLSERETVVIFYDVVRVVEALHQKNIVHRDLKLGNMVLNKRTHRITITNFCLGKHLVSEGDLLKDQRGSPAYISPDVLSGRPYRGKPSDMWALGVVLFTMLYGQFPFYDSIPQELFRKIKAAEYTIPEDGRVSENTVCLIRKLLVLDPQQRLAAADVLEALSAIIASWQSLSSLSGPLQVVPDIDDQMSNAD
modifications: left off: His tag, N-terminal, cleaved
apparent Ki relative to isolated STK40 peptide (in words) [4]: lower apparent Ki than the isolated peptide

{FITC}-SSLSGPLQVVPD [STK40 peptide FITC-SSLSGPLQVVPD]
Kd [5]: 3100 ± 600 nM

B4: Full-length STK40: N-terminal Flag-tagged full-length STK40 (FLAG, HA tags in HeLa tandem IP) (protein)
chain: MKRRASDRGAGETSARAKALGSGISGNNAKRAGPFILGPRLGNSPVPSIVQCLARKDGTDDFYQLKILTLEERGDQGIESQEERQGKMLLHTEYSLLSLLHTQDGVVHHHGLFQDRTCEIVEDTESSRMVKKMKKRICLVLDCLCAHDFSDKTADLINLQHYVIKEKRLSERETVVIFYDVVRVVEALHQKNIVHRDLKLGNMVLNKRTHRITITNFCLGKHLVSEGDLLKDQRGSPAYISPDVLSGRPYRGKPSDMWALGVVLFTMLYGQFPFYDSIPQELFRKIKAAEYTIPEDGRVSENTVCLIRKLLVLDPQQRLAAADVLEALSAIIASWQSLSSLSGPLQVVPDIDDQMSNADSSQEAKVTEECSQYEFENYMRQQLLLAEEKSSIHDARSWVPKRQFGSAPPVRRLGHDAQPMTSLDTAILAQRYLRK
modifications: left off: Flag, N-terminal, kept
immunoprecipitation with endogenous COP1 (endogenous COP1): immunoprecipitates with endogenous COP1
